L major viab: Leishmania major promastigote growth inhibition, primary screen; Leishmania major promastigotes, resazurin fluorescence viability; inhibition, % at 10 µM; hit rate 9% among 200,000;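 note: promastigotes grown with compound for 44 hours at 28 °C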
ABCB1 inh: ABCB1 efflux pump inhibitors, primary screen, cell-based, multiplex, flow cytometry, ABCG2 counter-screen; ATP-dependent translocase ABCB1 (Homo sapiens), P08183; AID 1326, 2008; hit rate 0.067% among 190,000; CCRF-Adr cells, JC-1 efflux; inhibition, % at 6.6 µM; in the data active = inhibition above about 40%;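 note: 0% = vehicle and 100% = reference inhibitor; higher value means more JC-1 retained so stronger ABCB1 efflux block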
PKD1 inh: inhibitors of human PKD1 kinase, biochemical, fluorescence polarization. Serine/threonine-protein kinase D1 (Homo sapiens), Q15139. PKD1 kinase fluorescence polarization assay. inhibition, % (test concentration not listed). hit rate 0.056% among 200,000
GSH fluor: compound fluorescence on glutathione beads, profiling panel, artefact control, biophysical, 488/530 nm, flow cytometry; AID 1776, 2009; hit rate 0.25% among 190,000; GSH beads flow cytometry, compound fluorescence 488/530 nm; stronger effect = higher value; fluorescence (KMESF) at 10 µM; in the data active = fluorescence above about 89;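 note: glutathione beads carrying GST-tagged Bcl family fusion proteins plus one bare bead set; values are compound well signal with DMSO vehicle wells as background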
ABCG2 block: ABCG2 efflux pump inhibitors, primary screen, multiplex with ABCB1, IgMXP3 cells, flow cytometry; JC-1 efflux; inhibition, % at 6.6 µM; hit rate 0.1% among 190,000; AID 1325, 2008;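 active = inhibition above 80%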;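 note: 0% = DMSO and 100% = nicardipine control wells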
Target sequence (Q9UNQ0 whole entry, looked up): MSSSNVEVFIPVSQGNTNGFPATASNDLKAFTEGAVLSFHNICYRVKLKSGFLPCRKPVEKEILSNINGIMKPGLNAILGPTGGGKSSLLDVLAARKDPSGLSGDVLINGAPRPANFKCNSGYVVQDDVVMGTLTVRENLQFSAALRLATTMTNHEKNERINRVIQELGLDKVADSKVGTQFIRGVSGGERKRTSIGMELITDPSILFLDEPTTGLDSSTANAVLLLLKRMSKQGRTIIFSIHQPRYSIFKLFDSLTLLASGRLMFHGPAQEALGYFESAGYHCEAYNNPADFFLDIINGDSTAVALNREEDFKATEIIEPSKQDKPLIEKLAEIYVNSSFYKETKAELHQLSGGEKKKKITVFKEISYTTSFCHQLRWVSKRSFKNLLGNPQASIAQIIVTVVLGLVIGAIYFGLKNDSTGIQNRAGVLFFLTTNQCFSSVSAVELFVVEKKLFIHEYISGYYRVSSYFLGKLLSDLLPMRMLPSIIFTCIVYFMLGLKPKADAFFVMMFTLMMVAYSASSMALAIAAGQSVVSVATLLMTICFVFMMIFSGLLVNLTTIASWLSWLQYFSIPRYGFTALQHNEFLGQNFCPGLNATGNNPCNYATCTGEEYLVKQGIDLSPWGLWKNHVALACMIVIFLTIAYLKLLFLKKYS
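Test system: IgMXP3 (ABCG2) plus far-red-tagged CCRF-Adr (ABCB1) cells. Reagent: JC-1 dye as substrate. Timing: 10 min exposure at 25 °C with rotation, no wash. Measured by: flow cytometric JC-1 green MFI at 530 nm. Read-out: percent efflux inhibition, scaled nicardipine 100% to DMSO 0%. Control set: nicardipine and DMSO wells.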
Avidin fluor: green autofluorescence of compounds with avidin beads – biophysical, 488/530 nm, flow cytometry, artefact control, profiling panel | compound fluorescence 488/530 nm; stronger effect = higher value | fluorescence (KMESF) at 10 µM | hit rate 0.38% among 220,000; in the data active = fluorescence above about 47
An asterisk follows results filed as active; nt = no result shown. The entries come from a sample that favours hits as a whole. Cut-off read from the data, not from the text of the source, unless noted: active = inhibition above about 50%; inactive = the rest.

SMILES	L major viab	ABCB1 inh	PKD1 inh	GSH fluor	ABCG2 block	Avidin fluor
O=C(Cn1c(=O)oc2cc(S(=O)(=O)N3CCc4ccccc43)ccc21)N1CCCCC1	97.5*	0.6	4.1	22	1.3	7
CNS(=O)(=O)c1cccc(C(=O)OCC(=O)Nc2ccc(Cl)cn2)c1	nt	nt	nt	nt	nt	7
CSc1ccccc1C(=O)N1CCCCC1	-8.0	0.1	-10.2	13	0.6	11
COC(=O)c1c(NC(=O)COC(=O)c2ccc(O)cc2)sc2c1CCCCC2	13.2	0.4	0.3	18	5.0	10
CC(C)NC(=S)N/N=C/C1=CCC2CC1C2(C)C (configuration not stated)	99.7*	0.1	-5.6	20	1.4	10
Cc1ccc2nc(SCC(=O)NCc3cccs3)[nH]c2c1	4.2	0.7	-1.3	14	11.5	11
CC1CCCN(CCC(=O)c2ccc(Br)cc2)C1 (configuration not stated)	96.0*	-0.2	-1.0	46	-0.9	7
CCN1CCN(CCNC(=O)c2ccc3c(c2)N(Cc2ccc(F)cc2)C(=O)/C(=C/c2ccccc2)S3)CC1	100.6*	2.8	4.1	15	4.1	13
O=C(NC1=NCCS1)c1cccc(NC(=O)c2ccco2)c1	98.6*	0.4	-7.6	22	8.1	21
COc1cccc(-n2c(SCC(=O)NCc3ccco3)nnc2-c2c[nH]c3ccccc23)c1	98.4*	-2.3	-17.3	21	-4.8	4
CCCCCCCC#Cc1ccccc1/C=N/S(=O)c1ccc(C)cc1 (configuration not stated)	-2.6	0.2	-8.6	18	-4.2	9
O=C(Nc1cccc(S(=O)(=O)c2cccc(NC(=O)C3CC3)c2)c1)C1CC1	99.3*	0.4	-5.2	23	0.8	9
Cc1cc(N/N=C2/CCCc3ccccc32)nc2ccccc12	89.9*	2.4	-6.1	16	7.0	10
Cc1nnc(-c2cnn(C)c2N)n1CCCN1CCOCC1	-8.6	0.6	0.5	11	2.3	11
CCN(CC)CC(=O)Nc1c(C)cccc1C	17.5	nt	5.3	20	nt	7
Cc1nn(CC(=O)OCC(=O)Nc2c(C(C)C)cccc2C(C)C)c(C)c1[N+](=O)[O-]	51.0*	0.2	-1.0	4	-3.8	12
CCOC(=O)Cn1nnnc1C(CC)N(Cc1ccccc1)Cc1cc2cc(C)ccc2[nH]c1=O (configuration not stated)	96.9*	1.1	-1.6	16	2.1	40
CC1CC(C)(C)NC(=S)N1CCCC(=O)Nc1ccccc1F (configuration not stated)	-1.5	1.6	3.8	11	2.0	13
COc1ccc(C(=O)c2ccccc2)c(O)c1	0.5	0.3	-11.4	29	2.7	11
COC(=O)C1=C2SCC(=O)N2C(N)=C(C#N)C1	nt	nt	nt	nt	nt	7
COC(=O)C1=C(O)C(C(=O)OC)C(c2ccc(C)cc2)C(C#N)(C#N)C1c1ccc(C)cc1 (configuration not stated)	61.2*	0.4	-1.8	14	1.5	6
Cc1cc(CN(C)C)c(O)c(C2(C)CCCCC2)c1	3.4	0.5	-5.9	18	1.1	38
N#CC(Cc1ccccc1OC(F)F)c1nc2ccccc2[nH]1 (configuration not stated)	-3.2	0.3	-3.6	18	2.0	4
Cc1cc(C)c2nc(NC(=O)c3ccc(OCC4CCCO4)cc3)sc2c1 (configuration not stated)	73.0*	-0.7	-9.6	5	-6.9	14
CC1(C)CC(=O)c2cnc(N3CCc4ccccc43)nc2C1	nt	nt	nt	nt	nt	13
SMILES	L major viab	ABCB1 inh	PKD1 inh	GSH fluor	ABCG2 block	Avidin fluor
COc1ccc(Nc2ncnc3c2cnn3Cc2ccc(C)cc2)cc1	90.2*	0.9	-4.1	24	11.2	35
C=CCn1c(NC(C)c2cc(Cl)ccc2O)nc2ccccc21 (configuration not stated)	95.8*	0.5	3.7	25	0.1	7
COc1ccc(OC)c(-n2c(SCC(=O)NCc3ccco3)nnc2-c2c[nH]c3ccccc23)c1	96.3*	-0.2	-11.4	22	-0.7	6
CCOc1ccccc1N(CC(=O)NC1CCCC1)C(=O)CCCC(=O)Nc1ccccn1	11.5	0.3	-4.9	34	7.0	13
COc1ccccc1NC(=O)CSc1nc2ccccc2cc1Cc1ccccc1	6.9	1.0	-0.1	13	5.3	17
CC(C)(C)NC(=O)C(c1ccc(F)cc1)N(Cc1ccco1)C(=O)c1csnn1 (configuration not stated)	3.1	1.9	1.4	72	5.2	12
Cc1c(Cl)cccc1NC(=S)N1CCC(N(C)CC2CCCO2)CC1 (configuration not stated)	83.5*	0.0	-3.1	11	-0.1	19
C=C(C)CNC(=S)N/N=C/c1c(F)cccc1F	3.3	1.5	-0.1	13	13.9	9
O=C(Nc1ncc(Cc2ccc(Cl)cc2Cl)s1)c1ccc([N+](=O)[O-])cc1	53.2*	-0.3	3.9	11	0.2	13
Cc1ccc(N2C(=O)C3CC(c4ccccc4)=C4C5C=CC(C6C(=O)N(c7ccc(C)cc7)C(=O)C56)C4C3C2=O)cc1 (configuration not stated)	97.7*	0.4	-5.2	6	-1.4	12
c1cncc(-c2nc(NCc3ccco3)c3ccccc3n2)c1	76.8*	0.8	-11.4	9	6.9	9
CCn1c(SCC(=O)Nc2nc(C)c(C)s2)nc2cccnc21	91.6*	0.8	-5.4	23	2.8	22
CCC(C)(C)n1nnnc1C(c1cc2ccc(C)cc2[nH]c1=O)N(Cc1cccnc1)Cc1ccco1 (configuration not stated)	82.8*	2.5	5.1	22	3.4	14
COc1ccc(C(=O)CSc2nnc(-c3cc4ccccc4cc3O)n2Cc2ccco2)cc1	68.8*	0.7	-5.2	6	0.7	11
O=c1nc2n(c3ccc([N+](=O)[O-])cc13)CCCCC2	-3.8	0.8	-2.6	15	5.4	8
COc1cc(CN2CCN(c3ccc(C)cc3)CC2)cc([N+](=O)[O-])c1O	85.6*	0.1	3.9	12	1.1	38
O=C(CN(C(=O)c1csnn1)c1cccc2ccccc12)NC1CCCC1	8.5	0.0	3.3	10	0.1	11
O=C(CN1C2=NCCN2c2ccccc21)C12CC3CC(CC(C3)C1)C2	100.7*	0.9	-16.0	27	3.2	8
CN(C)CCCNc1cc(C(C)(C)C)nc2c(-c3ccc(Cl)cc3)cnn12	nt	nt	nt	nt	nt	10

Screening data from PubChem.
